Only some compounds are listed: those with a hit (about 3.3% of all), similar ones and a draw of the others.
SENP7 block = SENP7 protease inhibition. Q9BQF6. recombinant SENP7, Z-RLRGG-aminoluciferin luminescence, 40 min. inhibition, % at 5 µM. hit rate 1.5% among 330,000. AID 434973;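 active means inhibition above about 50% at the single test dose, limit read from the data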;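 further: plate controls were DMSO with enzyme for no effect and no enzyme buffer wells for full effect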
Target sequence (Q9BQF6 706-1050 limits assumed): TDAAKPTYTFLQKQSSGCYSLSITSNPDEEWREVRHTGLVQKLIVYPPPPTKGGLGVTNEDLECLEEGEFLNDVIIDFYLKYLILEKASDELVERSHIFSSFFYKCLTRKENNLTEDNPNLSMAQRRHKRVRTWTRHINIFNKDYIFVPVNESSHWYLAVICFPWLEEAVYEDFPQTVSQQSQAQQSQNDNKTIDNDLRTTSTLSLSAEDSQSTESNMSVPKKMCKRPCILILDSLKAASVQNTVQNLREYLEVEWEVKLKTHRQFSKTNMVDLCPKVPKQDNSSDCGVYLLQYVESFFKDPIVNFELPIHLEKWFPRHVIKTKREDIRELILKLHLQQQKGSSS
SENP6 block = blocks the human protease SENP6; Q9GZR1; hit rate 1.8% among 330,000; inhibition, % at 10 µM; Recombinant SENP6 catalytic domain, aminoluciferin luminescence; AID 2599;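 active means inhibition above about 50% at the single tested dose, limit read from the data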;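 further: plate controls were DMSO wells with enzyme for no effect and DMSO wells lacking enzyme for full effect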
CendR NRP1 mod = alters CendR peptide binding to human NRP-1; AID 602438; inhibition, % at 25 µM; FAM-RPARPAR peptide binding to NRP-1, fluorescence polarization; hit rate 0.85% among 360,000; O14786;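 active means inhibition or corrected inhibition above about 18%, plus a signal ratio from 0.5 to 1.5, limit read from the data, passing the limit was not always enough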
SENP1 inh = blocks the human SENP1 SUMO protease catalytic domain; recombinant SENP1 catalytic domain, CyPet-SUMO1-YPet FRET cleavage; inhibition, % at 10 µM; hit rate 0.21% among 360,000; AID 624204;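 active means inhibition at least 30% at 10 µM, raw YFP signal under a set limit, fluorescence ratio 0.5 to 1.5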;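 further: 0% = enzyme with DMSO and 100% = no enzyme wells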
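Assay system – human recombinant His6-tagged SENP1 catalytic domain enzyme · Input – SENP1 enzyme, 20 pM final · Buffer or medium – Tris pH 8 buffer plus EDTA, NaCl, BME, BSA, NP40, catalase · Schedule – 50 min reaction at room temperature · Technique – FRET read of cyan and yellow fluorescence · Control set – no-enzyme wells low, DMSO-plus-enzyme wells high control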
SENP8 block-1 = inhibitors of human SENP8 protease | Q96LD8 | purified SENP8, Z-RLRGG-aminoluciferin cleavage, luminescence | inhibition, % at 10 µM | hit rate 1.2% among 330,000; in the data active means inhibition above about 50%
SENP8 block-2 = inhibitors of human SENP8 protease; recombinant SENP8, Nedd8 substrate fluorescence; inhibition, % at 20 µM; hit rate 0.64% among 360,000; in the data active means inhibition mostly above about 40%, no sharp cut-off; inactive means mostly below about 27%
SENP8 conf = human SENP8 inhibition, confirmed. shares compounds with SENP7 block. hit rate 40% among 6,200. Recombinant SENP8, Z-RLRGG-aminoluciferin luminescence, 60 min. inhibition, % at 12.5 µM;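 active means mean inhibition across replicates above about 50%, limit read from the data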
SENP6 confirm = human SENP6 inhibition, confirmed. shares compounds with SENP7 block. AID 488915. recombinant SENP6, Z-RLRGG-aminoluciferin luminescence. inhibition, % at 12.5 µM. hit rate 58% among 6,200
SENP7 confirm = human SENP7 inhibition, confirmed | inhibition, % at 12.5 µM | hit rate 69% among 6,200 | recombinant SENP7, Z-RLRGG-aminoluciferin luminescence, 40 min | shares compounds with SENP7 block
Casp3 select = caspase-3 inhibition (SENP selectivity assay). inhibition, % at 12.5 µM. hit rate 60% among 6,200. purified caspase-3, Z-DEVD-aminoluciferin luminescence, 60 min. shares compounds with SENP7 block;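 active means mean inhibition above about 50%, limit read from the data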;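 further: plate controls were enzyme with DMSO for no effect and wells without caspase-3 for full effect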
Target sequence (P42574 28-227 limits assumed): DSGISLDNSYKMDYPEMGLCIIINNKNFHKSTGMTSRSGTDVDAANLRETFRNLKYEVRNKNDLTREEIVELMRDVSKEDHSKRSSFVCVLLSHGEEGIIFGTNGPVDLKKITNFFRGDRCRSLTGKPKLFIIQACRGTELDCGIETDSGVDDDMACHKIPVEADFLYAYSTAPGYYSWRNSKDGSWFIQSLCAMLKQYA
SENP luc ctr = interferes with luciferase luminescence in SENP counter-screen | shares compounds with SENP7 block | Pre-incubated SENP8/Z-RLRGG-aminoluciferin, luciferase luminescence interference | inhibition, % at 12.5 µM | hit rate 39% among 6,200;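 active means mean inhibition above about 50% when retested at one dose, limit read from the data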;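 further: plate controls were DMSO wells with completed reaction for no effect and substrate without enzyme for full effect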
Active calls of the source: *; nt = no result given.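 How the source made its calls, unless noted: active means mean inhibition above about 50% in the one-dose retest (limit read from the data); inactive means the rest.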

SMILES	SENP7 block	SENP6 block	CendR NRP1 mod	SENP1 inh	SENP8 block-1	SENP8 block-2	SENP8 conf	SENP6 confirm	SENP7 confirm	Casp3 select	SENP luc ctr
N/C(=N\OC(=O)c1cccc2ccccc12)c1ccccn1	77*	80*	-2	2	69*	-45	81*	79*	94*	79*	84*
COC(=O)c1ccc(N2CCN(C)CC2)c(NC(=O)c2cccnc2)c1	-4	11	-6	0	11	19	nt	nt	nt	nt	nt
Cc1ccc(-c2nnc(-c3cccc4ccccc34)o2)cc1	nt	nt	17	2	nt	-496	nt	nt	nt	nt	nt
CC1CCCN(c2ccc3nc4ccccc4c(=O)n3n2)C1 (configuration not stated)	50	61*	-7	-18	35	-176	46	52*	81*	83*	20
O=[N+]([O-])c1ccccc1NCCNS(=O)(=O)c1ccc(Cl)cc1	-4	-4	-9	3	2	13	nt	nt	nt	nt	nt
Cc1ccc(OCCCCN2CCCCC2)cc1	-17	-19	3	1	-5	2	nt	nt	nt	nt	nt
COc1ccc2c(c1OC)C(=O)OC2Nc1nc(-c2cc3ccccc3oc2=O)cs1 (configuration not stated)	91*	96*	-32	-6	90*	-242	91*	95*	88*	94*	86*
COc1ccccc1OCc1nc2ccccc2[nH]1	21	38	1	1	13	10	nt	nt	nt	nt	nt
Nc1c(-c2n[nH]c(=S)n2-c2ccc(Cl)cc2Cl)cnn1-c1ccccc1	2	-29	5	3	3	27	nt	nt	nt	nt	nt
Nc1cccnc1Sc1cccc(Cl)c1	41	61*	-3	0	31	-32	10	2	-2	-5	-4
O=[N+]([O-])c1cccc(-c2noc(-c3ccco3)n2)c1	54*	68*	-4	0	45	16	9	8	29	25	9
O=C(Nc1c(-c2ccccc2)nc2ccccn12)c1ccco1	5	-12	12	2	3	4	nt	nt	nt	nt	nt
COc1ccccc1N(/N=C1\Sc2ccccc2C1=O)C(C)=O	29	92*	-12	2	79*	31	8	83*	66*	23	15
CC1CC=CCC1(CO)CO (configuration not stated)	nt	nt	-4	1	nt	10	nt	nt	nt	nt	nt
CC(=O)Nc1ccc(N=NC2C(=O)N(C(N)=S)N=C2C)cc1 (configuration not stated)	63*	70*	-12	2	61*	28	64*	64*	90*	90*	25
CCOC(=O)[C@]12CCCC=C1N(CCc1ccc(OC)c(OC)c1)C(=O)[C@H](CC(=O)N1CCCCC1)C2	nt	nt	-18	0	nt	18	nt	nt	nt	nt	nt
COc1ccc(-c2cc3nc(CCl)[nH]c(=O)c3s2)cc1	59*	94*	-40	-15	83*	-336	66*	91*	70*	82*	32
COc1ccccc1CN=c1c([N+](=O)[O-])nn(-c2ccc3c(c2)OCCO3)n1O	59*	46	0	-2	22	26	-11	2	-9	8	0
Cc1c(NC(=O)C(C)OC(=O)c2sc3ccccc3c2Cl)c(=O)n(-c2ccccc2)n1C (configuration not stated)	-2	-25	-20	2	0	9	nt	nt	nt	nt	nt
Cc1ccccc1Nc1nc(N)c2ccccc2n1	95*	3	3	1	91*	-230	94*	95*	102*	97*	95*
COc1ccc(C(O)c2nccn2C)cc1 (configuration not stated)	-7	-18	-10	1	-9	8	nt	nt	nt	nt	nt
CC(C)=CC(=O)Nc1ccc(Br)cc1	54*	47	10	0	16	-4	49	48	83*	61*	60*
COc1cccc(CN2CCC2(C)C(=O)Nc2ccc3c(c2)CCN3C(C)=O)c1F (configuration not stated)	nt	nt	-1	2	nt	1	nt	nt	nt	nt	nt
Cc1cccc(NC(=S)c2nc3ccccc3s2)c1	90*	65*	5	2	84*	26	62*	83*	90*	74*	26
CC(C)(C)OC(=O)C[C@H]1C/C=C\C[C@H](CC(=O)NCCO)C(=O)NC[C@@H](c2ccccc2)OC1=O	5	8	11	0	6	9	nt	nt	nt	nt	nt
SMILES	SENP7 block	SENP6 block	CendR NRP1 mod	SENP1 inh	SENP8 block-1	SENP8 block-2	SENP8 conf	SENP6 confirm	SENP7 confirm	Casp3 select	SENP luc ctr
Nc1nnc(SCC(=O)Nc2sc3c(c2C(=O)c2ccccc2)CCCC3)s1	-9	3	3	2	-7	-2	nt	nt	nt	nt	nt
CCOC(=O)c1sc(-c2ccc(OC)cc2)cc1N	52*	71*	26*	-1	47	-369	36	54*	83*	34	14
CCOC(=O)c1c(C)[nH]c(C)c1C(=O)COC(=O)Cc1n[nH]c(=O)c2ccccc12	-5	-8	-12	-2	-17	-4	nt	nt	nt	nt	nt
CCC(=O)c1ccccc1OCCN1C(=O)NC(C)(C)C1=O	0	1	4	0	-1	17	nt	nt	nt	nt	nt
Cc1ccn2c(=O)c(NC(=O)c3ccc4c(c3)OCO4)c(C)nc2c1	nt	nt	-2	5	nt	-53	nt	nt	nt	nt	nt
C/C(=N/NC(=O)c1ccncc1)c1ccccc1	7	-13	9	0	-15	6	nt	nt	nt	nt	nt
O=C1/C(=C/c2cccnc2)SC(=S)N1CC1CCCO1 (configuration not stated)	6	3	6	2	-1	13	nt	nt	nt	nt	nt
CCOC(=O)c1cccc(NC(=O)c2cccs2)c1	2	5	12	1	-14	11	nt	nt	nt	nt	nt
COc1cccc(/C=C2\Oc3ccc(O)cc3C2=O)c1O	64*	71*	-29	-27	56*	-175	72*	69*	90*	72*	16
COc1cc(-c2cnc3c(NC(C)=O)cc(-c4ccccc4CN(C)C)cn23)cc(OC)c1OC	nt	nt	1	-2	nt	-493	nt	nt	nt	nt	nt
CCCCN1C2CCCC1CC(NC(=O)c1ccccc1Cl)C2 (configuration not stated)	83*	-12	14	3	-7	22	-8	-3	-6	-3	-5
Cc1ccccc1NC(=O)Nc1nc2ccc(S(C)(=O)=O)cc2s1	51*	-12	10	2	-12	0	-21	-16	-6	-8	-6
CC(C)(C)n1nnnc1C(c1ccccc1)N1CCN(c2ccc(C(F)(F)F)cn2)CC1 (configuration not stated)	nt	nt	-2	3	nt	-12	nt	nt	nt	nt	nt

Source: PubChem
